Our source for the CC50, EC50 and Activity values is ChEMBL document CHEMBL4665883, “Development of DHQ-based chemical biology probe to profile cellular targets for HBV” (Bioorg Med Chem Lett, 2020).

Counter-ions that a name gives are not always drawn. Activity calls are given as the source filed them. The calls are words filed in the database; no cut-off is given here.

A short description of data set [1]: Cytotoxicity against human HepG2.2.15 cells assessed as reduction in cell viability. It is filed as cell-based, HepG2 2.2.15.
The subject of data set [2] is Hepatitis B virus. The data set is described as follows: Antiviral activity against Hepatitis B virus infected in human HepG2.2.15 cells assessed as reduction in HBV DNA level in cell supernatants incubated for 5 days by real time PCR analysis. It is filed as functional, organism-based. As to conditions: HepG2.2.15, 120 h. (In general: In qPCR the cycle at which signal appears reflects the starting amount.)

Data set [3] concerns Hepatitis B virus. The data set can be described thus: Antiviral activity against Hepatitis B virus infected in human HepG2.2.15 cells assessed as reduction in HBsAg level in cell supernatants incubated for 5 days by AlphaLisa assay. It is filed as functional, organism-based. The conditions noted are these: HepG2.2.15, 120 h. (In general: In Alpha technology, singlet oxygen from a donor bead excites a nearby acceptor bead.)

In data set [4] the target is T1, Aldehyde dehydrogenase X, mitochondrial (Homo sapiens) (UniProt P30837).
T1 sequence (whole entry): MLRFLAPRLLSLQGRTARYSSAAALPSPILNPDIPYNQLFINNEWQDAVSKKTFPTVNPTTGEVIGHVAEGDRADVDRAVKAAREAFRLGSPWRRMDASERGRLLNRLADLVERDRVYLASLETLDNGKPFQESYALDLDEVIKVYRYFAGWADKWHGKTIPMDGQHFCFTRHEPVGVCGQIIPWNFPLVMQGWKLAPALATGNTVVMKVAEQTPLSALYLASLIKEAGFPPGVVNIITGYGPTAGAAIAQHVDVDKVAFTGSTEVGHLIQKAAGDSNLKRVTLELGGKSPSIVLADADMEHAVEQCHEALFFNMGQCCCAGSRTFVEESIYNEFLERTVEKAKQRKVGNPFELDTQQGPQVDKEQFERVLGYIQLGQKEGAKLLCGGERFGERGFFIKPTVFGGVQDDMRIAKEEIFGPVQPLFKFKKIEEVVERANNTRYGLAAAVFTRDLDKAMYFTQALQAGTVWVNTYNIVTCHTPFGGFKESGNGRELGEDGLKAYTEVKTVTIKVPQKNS
The data set is described as follows: Binding affinity to ALDH X in human HePAD38 cells infected with HBV assessed as protein labelling at 20 uM after 1 hr by photoaffinity labelling in-situ fluorescence gel-based LC-MS/MS analysis. It is filed as cell-based. The essentials: (§1)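 Live HepAD38 cells incubated 1 h with photoaffinity probe at 20 μM final, then UV-irradiated. Cells were harvested and homogenized in HEPES lysis buffer. Lysates underwent copper-catalysed click conjugation to biotin-Diazo-azide, then large-scale affinity enrichment, with bound proteins identified by LC–MS/MS.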

Data set [5] concerns the target 60 kDa heat shock protein, mitochondrial (Homo sapiens) (UniProt P10809). The data set can be described thus: Binding affinity to 60 kDa HSP60 in human HePAD38 cells infected with HBV assessed as protein labelling at 20 uM after 1 hr by photoaffinity labelling in-situ fluorescence gel-based LC-MS/MS analysis. It is filed as cell-based. In short, it runs like this: as §1

The target of data set [6] is T2, Aldehyde dehydrogenase 1A1 (Homo sapiens) (UniProt P00352).
T2 sequence (whole entry): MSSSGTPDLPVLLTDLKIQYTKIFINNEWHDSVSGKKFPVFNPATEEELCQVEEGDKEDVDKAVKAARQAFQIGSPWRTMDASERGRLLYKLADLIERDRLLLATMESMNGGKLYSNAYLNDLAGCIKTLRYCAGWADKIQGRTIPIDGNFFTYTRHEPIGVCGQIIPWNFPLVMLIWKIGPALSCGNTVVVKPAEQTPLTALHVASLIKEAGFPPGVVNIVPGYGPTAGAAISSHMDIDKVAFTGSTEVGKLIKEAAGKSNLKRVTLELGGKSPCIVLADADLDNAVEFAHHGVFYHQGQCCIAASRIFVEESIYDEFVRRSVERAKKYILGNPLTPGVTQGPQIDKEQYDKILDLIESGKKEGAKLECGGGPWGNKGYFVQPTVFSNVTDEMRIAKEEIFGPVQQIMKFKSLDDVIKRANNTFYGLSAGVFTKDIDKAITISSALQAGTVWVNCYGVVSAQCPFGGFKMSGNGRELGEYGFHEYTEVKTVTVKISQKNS
The data set can be described thus: Binding affinity to RALDH1 in human HePAD38 cells infected with HBV assessed as protein labelling at 20 uM after 1 hr by photoaffinity labelling in-situ fluorescence gel-based LC-MS/MS analysis. Type of data set: cell-based. In short, it runs like this:
as §1

Data set [7] concerns the target T3, Isocitrate dehydrogenase [NADP], mitochondrial (Homo sapiens) (UniProt P48735).
T3 sequence (whole entry): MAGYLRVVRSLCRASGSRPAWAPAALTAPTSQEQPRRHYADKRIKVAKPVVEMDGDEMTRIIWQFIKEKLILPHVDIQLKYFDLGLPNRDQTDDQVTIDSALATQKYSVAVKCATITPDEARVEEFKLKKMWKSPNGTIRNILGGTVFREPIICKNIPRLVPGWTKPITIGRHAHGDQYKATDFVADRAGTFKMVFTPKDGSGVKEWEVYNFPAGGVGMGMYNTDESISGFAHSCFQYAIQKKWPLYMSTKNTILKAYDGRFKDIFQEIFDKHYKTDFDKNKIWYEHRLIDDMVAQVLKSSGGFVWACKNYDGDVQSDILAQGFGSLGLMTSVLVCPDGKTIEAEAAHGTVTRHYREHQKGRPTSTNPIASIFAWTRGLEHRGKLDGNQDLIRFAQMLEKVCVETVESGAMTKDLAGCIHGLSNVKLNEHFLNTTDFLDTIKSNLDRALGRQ
The data set is described as follows: Binding affinity to IDH in human HePAD38 cells infected with HBV assessed as protein labelling at 20 uM after 1 hr by photoaffinity labelling in-situ fluorescence gel-based LC-MS/MS analysis. It is filed as cell-based. The essentials: as §1

Data set [8] has as its target T4, Heme oxygenase 2 (Homo sapiens) (UniProt P30519).
T4 sequence (whole entry): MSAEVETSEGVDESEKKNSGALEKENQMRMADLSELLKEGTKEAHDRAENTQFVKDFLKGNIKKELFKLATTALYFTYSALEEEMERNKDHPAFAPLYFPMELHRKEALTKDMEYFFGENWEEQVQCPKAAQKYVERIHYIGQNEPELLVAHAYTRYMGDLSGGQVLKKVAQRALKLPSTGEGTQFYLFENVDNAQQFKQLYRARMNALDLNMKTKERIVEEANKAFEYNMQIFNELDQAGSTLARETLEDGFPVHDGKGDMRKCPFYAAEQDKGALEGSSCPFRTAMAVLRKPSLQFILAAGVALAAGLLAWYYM
The data set is described as follows: Binding affinity to HMOX2 in human HePAD38 cells infected with HBV assessed as protein labelling at 20 uM after 1 hr by photoaffinity labelling in-situ fluorescence gel-based LC-MS/MS analysis. Type of data set: cell-based. In short, it runs like this:
as §1

Data set [9] concerns the target Poly(rC)-binding protein 1 (Homo sapiens) (UniProt Q15365). The data set can be described thus: Binding affinity to PCBP1 in human HePAD38 cells infected with HBV assessed as protein labelling at 20 uM after 1 hr by photoaffinity labelling in-situ fluorescence gel-based LC-MS/MS analysis. Type of data set: cell-based. In short, it runs like this:
as §1

The target of data set [10] is Terminal nucleotidyltransferase 4B (Homo sapiens) (UniProt Q8NDF8). The data set can be described thus: Binding affinity to PAPD5 in human HePAD38 cells infected with HBV assessed as protein labelling at 20 uM after 1 hr by photoaffinity labelling in-situ fluorescence gel-based LC-MS/MS analysis. Type of data set: cell-based. The essentials: as §1
Terminal nucleotidyltransferase 4B (Homo sapiens), sequence (Q8NDF8 whole entry): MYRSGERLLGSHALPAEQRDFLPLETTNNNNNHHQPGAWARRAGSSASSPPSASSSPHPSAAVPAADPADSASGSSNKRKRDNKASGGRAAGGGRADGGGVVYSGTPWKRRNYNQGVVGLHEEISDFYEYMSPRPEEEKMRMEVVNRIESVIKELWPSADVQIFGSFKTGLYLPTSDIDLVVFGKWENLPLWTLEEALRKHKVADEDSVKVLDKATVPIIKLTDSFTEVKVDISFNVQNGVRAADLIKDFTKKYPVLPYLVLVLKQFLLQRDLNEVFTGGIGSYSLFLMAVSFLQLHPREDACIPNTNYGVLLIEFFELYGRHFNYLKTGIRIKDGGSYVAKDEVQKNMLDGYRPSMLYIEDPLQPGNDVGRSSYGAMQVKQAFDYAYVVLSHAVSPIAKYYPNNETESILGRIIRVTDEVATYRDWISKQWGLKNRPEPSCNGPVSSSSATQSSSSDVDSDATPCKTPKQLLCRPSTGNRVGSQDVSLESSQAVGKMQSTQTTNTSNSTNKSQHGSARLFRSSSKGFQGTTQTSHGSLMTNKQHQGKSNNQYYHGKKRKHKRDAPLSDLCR
Data set [11] deals with Terminal nucleotidyltransferase 4A (Homo sapiens) (UniProt Q5XG87). The data set can be described thus: Binding affinity to PAPD7 in human HePAD38 cells infected with HBV assessed as protein labelling at 20 uM after 1 hr by photoaffinity labelling in-situ fluorescence gel-based LC-MS/MS analysis. It is filed as cell-based. In short, it runs like this: as §1
Terminal nucleotidyltransferase 4A (Homo sapiens), sequence (Q5XG87 whole entry): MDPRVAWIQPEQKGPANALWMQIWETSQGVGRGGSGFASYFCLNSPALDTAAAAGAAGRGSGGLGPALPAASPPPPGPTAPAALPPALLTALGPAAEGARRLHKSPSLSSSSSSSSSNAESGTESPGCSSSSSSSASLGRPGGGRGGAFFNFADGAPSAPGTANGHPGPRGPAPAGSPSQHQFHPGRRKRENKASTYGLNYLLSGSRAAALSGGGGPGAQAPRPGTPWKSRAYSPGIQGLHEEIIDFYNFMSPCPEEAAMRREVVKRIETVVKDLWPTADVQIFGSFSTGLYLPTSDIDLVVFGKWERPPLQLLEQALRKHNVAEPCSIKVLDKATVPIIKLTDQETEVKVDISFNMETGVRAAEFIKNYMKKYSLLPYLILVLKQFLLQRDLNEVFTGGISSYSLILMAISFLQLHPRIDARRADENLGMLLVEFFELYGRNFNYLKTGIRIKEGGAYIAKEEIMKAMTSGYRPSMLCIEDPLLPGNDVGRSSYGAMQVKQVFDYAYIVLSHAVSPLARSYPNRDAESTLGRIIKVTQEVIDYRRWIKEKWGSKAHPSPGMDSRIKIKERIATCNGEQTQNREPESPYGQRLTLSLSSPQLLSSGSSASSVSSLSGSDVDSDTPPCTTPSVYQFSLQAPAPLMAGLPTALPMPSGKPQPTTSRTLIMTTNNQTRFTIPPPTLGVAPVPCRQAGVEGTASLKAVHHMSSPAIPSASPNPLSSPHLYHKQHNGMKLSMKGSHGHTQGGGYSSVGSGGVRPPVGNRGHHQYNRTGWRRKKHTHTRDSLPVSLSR

Poly(rC)-binding protein 1 (Homo sapiens), sequence (Q15365 whole entry): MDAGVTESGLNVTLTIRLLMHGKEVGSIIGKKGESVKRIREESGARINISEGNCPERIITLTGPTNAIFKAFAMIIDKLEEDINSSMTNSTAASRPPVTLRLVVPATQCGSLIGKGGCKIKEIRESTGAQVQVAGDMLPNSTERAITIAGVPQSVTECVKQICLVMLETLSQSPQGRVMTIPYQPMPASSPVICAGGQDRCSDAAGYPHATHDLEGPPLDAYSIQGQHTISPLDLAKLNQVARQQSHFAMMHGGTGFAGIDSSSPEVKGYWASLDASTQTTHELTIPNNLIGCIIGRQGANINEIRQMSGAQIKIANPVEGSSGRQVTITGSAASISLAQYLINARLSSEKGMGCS
60 kDa heat shock protein, mitochondrial (Homo sapiens), sequence (P10809 whole entry): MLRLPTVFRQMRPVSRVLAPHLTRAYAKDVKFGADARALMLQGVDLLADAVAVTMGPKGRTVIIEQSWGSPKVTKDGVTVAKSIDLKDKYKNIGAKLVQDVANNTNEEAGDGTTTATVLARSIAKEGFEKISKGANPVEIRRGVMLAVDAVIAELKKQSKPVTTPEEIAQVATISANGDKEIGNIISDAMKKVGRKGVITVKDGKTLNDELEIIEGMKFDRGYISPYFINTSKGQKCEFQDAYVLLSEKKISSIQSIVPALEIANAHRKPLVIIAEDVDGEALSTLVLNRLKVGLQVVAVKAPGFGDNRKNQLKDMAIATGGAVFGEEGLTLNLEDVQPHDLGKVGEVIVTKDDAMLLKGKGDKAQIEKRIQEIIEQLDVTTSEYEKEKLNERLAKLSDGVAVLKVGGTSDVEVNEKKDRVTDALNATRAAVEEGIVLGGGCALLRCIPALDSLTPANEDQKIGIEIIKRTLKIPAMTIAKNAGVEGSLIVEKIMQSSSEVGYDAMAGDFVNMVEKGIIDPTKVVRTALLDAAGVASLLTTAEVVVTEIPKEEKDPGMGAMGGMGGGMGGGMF

As usually defined, the CC50 is the concentration giving 50% cytotoxicity. As usually defined, the EC50 is the concentration at which the effect is half-maximal. `C#CCCC1(CCOc2cc3c(cc2C(=O)OC)-c2cc(=O)c(C(=O)O)cn2[C@@H](C(C)C)C3)N=N1`: the CC50 in [1] was greater than 150000 nM. Also, the EC50 in the data set with Hepatitis B virus [2] was 82.2 nM; in the data set on Hepatitis B virus [3], 305 nM.

Turning to `COCCCOc1cc2c(cc1OCCOc1ccccc1)-c1cc(=O)c(C(=O)O)cn1C(C(C)C)C2` (stereo not drawn), the EC50 in the data set on Hepatitis B virus [2] turned out to be 32.5 nM; in the data set with Hepatitis B virus [3], 154 nM.

Regarding `C#CCCC1(CCOc2cc3c(cc2C(=O)OC)-c2cc(=O)c(C(=O)O)cn2[C@H](C(C)C)C3)N=N1`, the CC50 in [1] was greater than 150000 nM. In addition, the EC50 with Hepatitis B virus [2] was 3.2 nM; with Hepatitis B virus [3] it was 5.6 nM. Moreover, the result in [4], in data set [5], in data set [6], in [7], in data set [8] and in data set [9] was Active. Moreover, the result in data set [10] and in data set [11] was inactive.

On to `CC(C)OC(=O)OCOP(=O)(CO[C@H](C)Cn1cnc2c(N)ncnc21)OCOC(=O)OC(C)C` [TENOFOVIR DISOPROXIL FUMARATE], for which the EC50 in the data set on Hepatitis B virus [2] is 13.8 nM; with Hepatitis B virus [3], greater than 1000 nM.

As for `COCCCOc1cc2c(cc1OC)-c1cc(=O)c(C(=O)O)cn1C(C(C)C)C2` (racemic), the EC50 in the data set with Hepatitis B virus [2] turned out to be 3 nM; with Hepatitis B virus [3] it was 1.3 nM.

In the case of `COC(=O)c1cc2c(cc1O)CC(C(C)C)n1cc(C(=O)O)c(=O)cc1-2` (stereo not drawn), the concentration for a half-maximal effect (EC50) was 89.5 nM in the data set on Hepatitis B virus [2] and 412 nM in the data set on Hepatitis B virus [3].

In the case of `COCCCOc1cc2c(cc1OC)-c1cc(=O)c(-c3csc(N)n3)cn1C(C(C)C)C2` (stereo not drawn), the EC50 stood at 816 nM with Hepatitis B virus [2] and 367 nM in the data set with Hepatitis B virus [3].

For the molecule `COC(=O)c1cc2c(cc1N1CCCC1)CC(C(C)C)n1cc(C(=O)O)c(=O)cc1-2` (stereo not drawn), the figures for the EC50 in the data set on Hepatitis B virus [2] and in the data set on Hepatitis B virus [3] were 3 nM and 5.7 nM, respectively.

For the molecule `COCCCOc1cc2c(cc1C(=O)OC)-c1cc(=O)c(C(=O)O)cn1C(C(C)C)C2` (stereo not drawn), the EC50 in the data set on Hepatitis B virus [2] came out at 6.1 nM; in the data set on Hepatitis B virus [3], 2.25 nM.
